In ChEMBL document CHEMBL5252671, “Design, synthesis and evaluation of the anti-breast cancer activity of 1,3-oxazolo[4,5-d]pyrimidine and 1,3-oxazolo[5,4-d]pyrimidine derivatives” (2023):
Calls of active or inactive are those of the source. No cut-off for these calls is given here.

How the values were obtained:
Format in all cases: functional
MDA-MB-231 [1] = assay: Antiproliferative activity against human wild type MDA-MB-231 cells assessed as inhibition of cell growth at 3 uM measured at 24 hrs in presence of 5-Iodotubercidin by trypan blue staining based MTT assay
Summary of the method: (§1)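 MDA cell lines were treated with 5-iodotubercidin (1 μM or 3 μM) or with test compound (10 μM or 30 μM). Drugs were dissolved in 0.225% DMSO, which also served as vehicle control. Proliferation was measured by Trypan Blue cell counting every 24 h for several consecutive days after seeding. MTT viability compared wild-type and mutant cells.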

MCF7 [2] = assay: Anticancer activity against human MCF7 cells measured at 48 hrs
Summary of the method: (§2)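 NCI DTP five-dose screen on the breast subpanel: compound at 0.01, 0.1, 1, 10 and 100 μM for 48 h. Cell density read by sulforhodamine B (protein content). GI50, TGI and LC50 were derived from the T, T0 and C optical densities using the NCI formulas.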

T47D [3] = assay: Anticancer activity against human T47D cells measured at 48 hrs; summary of the method: as §2
MDA-MB-231 [4] = assay: Antiproliferative activity against human ADK-L knockdown MDA-MB-231 cells assessed as inhibition of cell growth at 1 to 3 uM measured at 24 hrs in presence of 5-iodotubercidin by trypan blue staining based MTT assay; settings: dose 1-3 µM; summary of the method: as §1
BT-549 [5] = assay: Antiproliferative activity against human BT-549 cells assessed as inhibition of cell growth at 1 X 10^-5 M measured for 48 hrs by sulforhodamine B assay relative to control; settings: BT-549, 48 h, dose 1 10^-5M
Summary of the method: (§3)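 NCI one-dose screen. Cells were seeded at 5000-40000/well in RPMI 1640 with 5% FBS and 2 mM L-glutamine and preincubated 24 h at 37 °C in 5% CO2. Compound was added at 10⁻⁵ M for 48 h. Cells were then fixed with 10% TCA, stained with sulforhodamine B, washed with 1% acetic acid, solubilized in 10 mM Tris and read as OD at 510 nm.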

MDA-MB-468 [6] = assay: Antiproliferative activity against human MDA-MB-468 cells assessed as inhibition of cell growth at 1 X 10^-5 M measured for 48 hrs by sulforhodamine B assay relative to control; settings: MDA-MB-468, 48 h, dose 1 10^-5M; summary of the method: as §3
MDA-MB-468 [7] = assay: Anticancer activity against human MDA-MB-468 cells measured at 48 hrs; summary of the method: as §2
MDA-MB-231 [8] = assay: Antiproliferative activity against human wild type MDA-MB-231 cells assessed as inhibition of cell growth at 10 uM measured at 24 to 96 hrs by trypan blue staining based MTT assay; settings: time 24-96 hrs; summary of the method: as §1
T47D [9] = assay: Antiproliferative activity against human T47D cells assessed as inhibition of cell growth at 1 X 10^-5 M measured for 48 hrs by sulforhodamine B assay relative to control; settings: dose 1 10^-5M; summary of the method: as §3
MDA-MB-231 [10] = assay: Antiproliferative activity against human wild type MDA-MB-231 cells assessed as inhibition of cell growth at 3 uM measured at 24 hrs by trypan blue staining based MTT assay; summary of the method: as §1
MDA-MB-231 [11] = assay: Antiproliferative activity against human wild type MDA-MB-231 cells assessed as inhibition of cell growth at 3 uM measured at 96 hrs by trypan blue staining based MTT assay; summary of the method: as §1
MDA-MB-231 [12] = assay: Antiproliferative activity against human wild type MDA-MB-231 cells assessed as inhibition of cell growth at 10 to 30 uM measured for 24 hrs in presence of 5-Iodotubercidin by trypan blue staining based MTT assay; settings: dose 10-30 µM; summary of the method: as §1
Hs-578T [13] = assay: Anticancer activity against human Hs-578T cells measured at 48 hrs; summary of the method: as §2
MDA-MB-231 [14] = assay: Antiproliferative activity against human wild type MDA-MB-231 cells assessed as inhibition of cell growth at 10 to 30 uM measured for 24 hrs by trypan blue staining based MTT assay; settings: dose 10-30 µM; summary of the method: as §1
MCF7 [15] = assay: Antiproliferative activity against human MCF7 cells assessed as inhibition of cell growth at 1 X 10^-5 M measured for 48 hrs by sulforhodamine B assay relative to control; settings: MCF7, 48 h, dose 1 10^-5M; summary of the method: as §3
MDA-MB-231 [16] = assay: Anticancer activity against human MDA-MB-231 cells measured at 48 hrs; summary of the method: as §2
Hs-578T [17] = assay: Antiproliferative activity against human Hs-578T cells assessed as inhibition of cell growth at 1 X 10^-5 M measured for 48 hrs by sulforhodamine B assay relative to control; settings: dose 1 10^-5M; summary of the method: as §3
BT-549 [18] = assay: Anticancer activity against human BT-549 cells measured at 48 hrs; summary of the method: as §2
MDA-MB-231 [19] = assay: Antiproliferative activity against human MDA-MB-231 cells assessed as inhibition of cell growth at 1 X 10^-5 M measured for 48 hrs by sulforhodamine B assay relative to control; settings: MDA-MB-231, 48 h, dose 1 10^-5M; summary of the method: as §3
MDA-MB-231 [20] = assay: Antiproliferative activity against human ADK-L knockdown MDA-MB-231 cells assessed as inhibition of cell growth at 1 to 3 uM measured at 24 hrs by trypan blue staining based MTT assay; settings: dose 1-3 µM; summary of the method: as §1
MDA-MB-231 [21] = assay: Antiproliferative activity against human wild type MDA-MB-231 cells assessed as inhibition of cell growth at 3 uM measured at 48 hrs by trypan blue staining based MTT assay; summary of the method: as §1

SMILES: c1ccc(-c2nc(N3CCNCC3)c3oc(-c4ccccc4)nc3n2)cc1
- Activity (MDA-MB-231 [1]): Active
- GI50 (MCF7 [2]): 1.48 µM
- LC50 (concentration giving 50% net cell kill) (MCF7 [2]): 7.4 µM
- TGI (MCF7 [2]): 3.31 µM
- GI50 (T47D [3]): 2.1 µM
- TGI (T47D [3]): 4.95 µM
- CC50 (T47D [3]; read-out: LC50 (the source's name)): > 100 µM
- Activity (MDA-MB-231 [4]): Active
- inhibition at 10 µM (BT-549 [5]): 106%
- inhibition at 10 µM (MDA-MB-468 [6]): 174%
- GI50 (MDA-MB-468 [7]): 1.73 µM
- TGI (MDA-MB-468 [7]): 3.42 µM
- Activity (MDA-MB-231 [8]): Active
- inhibition at 10 µM (T47D [9]): 142%
- Activity (MDA-MB-231 [10]): Active
- Activity (MDA-MB-231 [11]): inactive
- Activity (MDA-MB-231 [12]): Active
- GI50 (Hs-578T [13]): 1.88 µM
- LC50 (50% lethal concentration) (Hs-578T [13]): 8.8 µM
- TGI (Hs-578T [13]): 4.07 µM
- Activity (MDA-MB-231 [14]): Active
- inhibition at 10 µM (MCF7 [15]): 162%
- GI50 (MDA-MB-231 [16]): 1.76 µM
- LC50 (concentration killing 50% of starting cells) (MDA-MB-231 [16]): 6.1 µM
- TGI (MDA-MB-231 [16]): 3.28 µM
- inhibition at 10 µM (Hs-578T [17]): 161%
- GI50 (BT-549 [18]): 1.77 µM
- TGI (BT-549 [18]): 3.41 µM
- inhibition at 10 µM (MDA-MB-231 [19]): 187%

SMILES: Nc1ncnc2c1c(I)cn2[C@@H]1O[C@H](CO)[C@@H](O)[C@H]1O
- Activity (MDA-MB-231 [20]): Active
- Activity (MDA-MB-231 [21]): Active
